# Tests used:
# Vaccinia virus = test: Antiviral activity against vaccinia virus in HFF cells by plaque reduction assay; assay type: functional, organism-based; conditions: Orthopoxvirus vaccinia
# Cowpox virus [1] = test: Antiviral activity against TK+ cowpox virus delta crmA in HFF cells; assay type: functional, organism-based
# Cowpox virus [2] = test: Antiviral activity against cowpox virus in HFF cells by plaque reduction assay; assay type: functional, organism-based
# Cowpox virus [3] = test: Antiviral activity against TK- cowpox virus TK:GFP lacZ in HFF cells; assay type: functional, organism-based
# HFF = test: Cytotoxicity against HFF cells by neutral red uptake assay; assay type: functional; conditions: Homo sapiens
# In short: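 Uninfected HFF cells are incubated with various drug concentrations for 7 days at 37 °C. Viability is read by Neutral Red uptake. CC50 is the concentration that reduces uptake by 50%.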
structure (smiles),measurement,setting,value
Nc1ccn(C[C@@H](CO)OCP(=O)(O)O)c(=O)n1 [CIDOFOVIR],EC50,Vaccinia virus,24 µM
same,EC50,Cowpox virus [1],3.3 µM
same,EC50,Cowpox virus [2],40 µM
same,EC50,Cowpox virus [3],5.2 µM
same,CC50,HFF,> 317 µM
N#CC1=C(N)OC2=C(C(=O)CCC2)C1c1cn([C@H]2C[C@@H](O)[C@@H](CO)O2)c(=O)[nH]c1=O (stereo not given in full),EC50,Vaccinia virus,4.6 µM
same,EC50,Cowpox virus [1],0.8 µM
same,EC50,Cowpox virus [2],2 µM
same,EC50,Cowpox virus [3],28 µM
same,CC50,HFF,> 300 µM
O=c1[nH]c(=O)n([C@H]2C[C@H](O)[C@@H](CO)O2)cc1I [IDOXURIDINE],EC50,Vaccinia virus,6 µM
same,EC50,Cowpox virus [1],0.4 µM
same,EC50,Cowpox virus [2],2 µM
same,EC50,Cowpox virus [3],27 µM
same,CC50,HFF,> 260 µM

# From ChEMBL document CHEMBL1138928, “Toward orthopoxvirus countermeasures: a novel heteromorphic nucleoside of unusual structure” (J Med Chem, 2006)
